Measured values of several laboratories.

O=C(Nc1ccc(Cl)cc1)Nc1cccc(-c2cn(Cc3ccc(Br)cc3)nn2)c1 — viability (A549; cell growth or viability, CCK-8; 20 µM, 72 h): 108%
CC[C@H](C)[C@H](NC(=O)[C@H](CCCNC(=N)N)NC(=O)[C@H](CC(C)C)NC(=O)[C@@H](N)CCCNC(=N)N)C(=O)N[C@@H](CCC(N)=O)C(=O)N[C@@H](CCCNC(=N)N)C(=O)N[C@@H](CCCNC(=N)N)C(=O)N[C@@H](CCCNC(=N)N)C(=O)N[C@@H](Cc1ccccc1)C(=O)N[C@@H](CCCNC(=N)N)C(=O)N[C@@H](CCCCN)C(=O)N[C@@H](CCCCN)C(=O)NCC(N)=O — IC50 (A549; cell growth or viability, MTT; 24 h): > 500 µM
O=c1cc(CSc2ccc(N=Cc3ccc(F)cc3)cc2)occ1O — IC50 (ABTS scavenging, absorbance): 0.02 µM
CC(C)C[C@H](NC(=O)[C@H](CCCCN)NC(=O)[C@H](Cc1c[nH]c2ccccc12)NC(=O)[C@H](CCCCN)NC(=O)[C@H](CCCCN)NC(=O)[C@H](CC(C)C)NC(=O)[C@H](Cc1ccccc1)NC(=O)[C@H](CCCCN)NC(=O)[C@H](CCC(=O)O)NC(=O)[C@H](CC(C)C)NC(=O)[C@H](CC(C)C)NC(=O)[C@H](CCCCN)NC(=O)[C@@H](N)CCCNC(=N)N)C(N)=O — IC50 (A549; cell growth or viability, MTT; 24 h): 76 µM
O=c1cc(CSc2ccc(N=Cc3ccc(O)cc3)cc2)occ1O — IC50 (ABTS scavenging, absorbance): 20.3 µM
CC[C@H](C)[C@H](NC(=O)[C@H](CCCNC(=N)N)NC(=O)[C@H](CCCNC(=N)N)NC(=O)[C@H](CCSC)NC(=O)[C@H](CCCNC(=N)N)NC(=O)[C@H](CCCNC(=N)N)NC(=O)[C@H](CCCNC(=N)N)NC(=O)[C@H](CC(C)C)NC(=O)[C@H](CCCNC(=N)N)NC(=O)CNC(=O)[C@H](Cc1c[nH]c2ccccc12)NC(=O)[C@@H](N)CCSC)C(=O)N[C@@H](CCCCN)C(N)=O — IC50 (A549; cell growth or viability, MTT; 24 h): > 500 µM
CCOc1ccc(Nc2c3c(nc4ccccc24)CCC3)cc1 — inhibition (Leishmania donovani; parasite growth; 33.33 µM, promastigote): 81%
N.N.[Cl][Pt][Cl] — inhibition (MEG-01; cell growth or viability, ATP luminescence; 10 µM, 72 h): 92%
c1ccc(Oc2ccc(Nc3c4c(nc5ccccc35)CCC4)cc2)cc1 — inhibition (Leishmania donovani; parasite growth; 40 µM, intracellular, amastigote): 96%
N#C[Se]Cc1cc(=O)oc2cc(O)ccc12 — GI50 (A549; cell growth or viability, SRB): 28 µM
O=c1cc(CSc2ccc(N=Cc3ccccc3[N+](=O)[O-])cc2)occ1O — IC50 (ABTS scavenging, absorbance): 42.6 µM
Cc1c(Cl)c(=O)oc2cc(OCCCC[Se]C#N)ccc12 — GI50 (A549; cell growth or viability, SRB): 12 µM
O=c1cc(CSc2ccc(N=Cc3ccccc3C(F)(F)F)cc2)occ1O — IC50 (ABTS scavenging, absorbance): 39.8 µM
N.N.[Cl][Pt][Cl] — IC50 (A549; cell growth or viability, MTT; 48 h): 5.55 µM
